Screening results from PubChem.
CYP2C19 inh = blocks human cytochrome P450 2C19. P33261. CYP2C19 Supersomes, luciferin-H EGE luminescence, 30 min. inhibition, % at 5 µM. hit rate 21% among 96,000;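 active = CYP2C19 inhibition above a set limit at 5 µM in the primary screen, cut at about 50% in these data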
Target sequence (P33261 whole entry, looked up): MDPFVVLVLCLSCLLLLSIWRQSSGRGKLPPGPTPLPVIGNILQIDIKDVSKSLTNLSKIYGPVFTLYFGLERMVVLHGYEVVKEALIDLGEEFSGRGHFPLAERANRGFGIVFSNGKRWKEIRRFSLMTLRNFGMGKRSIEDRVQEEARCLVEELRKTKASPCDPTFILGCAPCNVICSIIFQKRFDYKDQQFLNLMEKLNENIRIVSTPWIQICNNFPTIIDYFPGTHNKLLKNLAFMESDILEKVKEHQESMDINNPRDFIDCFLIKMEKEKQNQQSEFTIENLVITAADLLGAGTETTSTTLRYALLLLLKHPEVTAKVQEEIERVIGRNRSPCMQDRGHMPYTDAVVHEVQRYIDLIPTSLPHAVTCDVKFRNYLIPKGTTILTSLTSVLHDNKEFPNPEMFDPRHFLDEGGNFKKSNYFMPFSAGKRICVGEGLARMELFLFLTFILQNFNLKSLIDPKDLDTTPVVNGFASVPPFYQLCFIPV
E coli WT exp = blocks growth of wild type E. coli BW25113; OD600 absorbance; growth inhibition, % at 100 µM; hit rate 0.15% among 98,000; AID 710;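 active = growth inhibition above about 50% at one test dose, limit read from the data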;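 also: growth measured after 20 h incubation at 37 °C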
CYP2C9 inh = blocks human cytochrome P450 2C9 | hit rate 20% among 96,000 | CYP2C9 Supersomes, luciferin-H conversion, luminescence | P11712 | inhibition, % at 5 µM;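 active = blocking of liver enzyme CYP2C9 beyond about 50% at 5 µM, limit read from the data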
CYP2C9 act = activators of human CYP2C9. activation factor at 5 µM. P11712. hit rate 1.4% among 96,000. recombinant CYP2C9, luciferin-H conversion, luminescence; hits give high values; factor 1 = untreated enzyme, 0 = blocked;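 active = activation factor of 2 or more for CYP2C9 at a 5 µM dose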
CYP2C19 activ = increases human CYP2C19 enzyme activity; P33261; recombinant CYP2C19, luciferin-H EGE luminescence; hits give high values; 0 = fully inhibited enzyme, 1 = untreated enzyme; activation factor at 5 µM; 96,000 tested, under 10 active;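 active = activation factor of at least 2 at 5 µM in the primary screen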
Ecoli tolC = E. coli tolC mutant growth inhibition | hit rate 2.2% among 65,000 | E. coli BW25113 tolC mutant growth, OD615 | growth inhibition, % at 10 µM (by protocol);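 active = growth inhibition at or above a cutoff equal to the mean over every tested compound plus 3 SD, cut at about 60% in these data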;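 also: growth measured after 20 h incubation at 37 °C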
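Test system: E. coli BW25113 ΔtolC::kan bacteria | Medium: Kanamycin-containing LB broth (50 µg/mL) | Dosing: One dose of 10 µM final | Times: 20 h incubation with compound, 37 °C | Detection: Optical density read at 615 nm | Read-out basis: Percent growth inhibition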
Numbers stand for hits; - = inactive; . = no result shown. This is a sample that favours compounds with a hit; in the whole collection about 29% have one here.

SMILES	CYP2C19 inh	E coli WT exp	CYP2C9 inh	CYP2C9 act	CYP2C19 activ	Ecoli tolC
CS(=O)(=O)Nc1ccccc1C(=O)N1CCN(c2ccccc2)CC1	71.0	-	-	-	-	.
O=C(c1ccc(=O)n(Cc2ccccc2)n1)N1CCN(C/C=C/c2ccccc2)CC1	69	-	92	-	-	-
COc1ccccc1-c1cn(S(=O)(=O)c2ccc(F)cc2)nc1N	97	-	86	-	-	-
CC1CCN(S(=O)(=O)c2cccc(C(N)=O)c2)CC1	.	.	.	.	.	-
Cc1ccc(S(=O)(=O)C(C#N)c2nc3ccccc3nc2N2CCCCC2)cc1 (stereo not drawn)	-	.	-	-	-	-
COc1ccc(NC(=S)NCCc2ccccc2OC)c(OC)c1	99.3	-	-	-	-	.
Cn1c(CN2CCC(C(N)=O)CC2)c(C#N)c2ccccc21	.	.	.	.	.	-
COc1ccccc1S(=O)(=O)Cc1ccc(C(=O)NCCN2CCCC2)o1	-	-	-	-	-	-
CCN(C(=O)c1cn(CC)c(=O)c2cc(OC)c(OC)cc12)c1ccccc1C	-	-	-	-	-	-
Cc1cc(C(C)(C)C)ccc1OCCn1ccnc1	98	-	94	-	-	.
CCN(CC(F)(F)C(F)F)S(=O)(=O)c1ccc(NC(=O)OC)cc1	-	-	-	-	-	-
Cc1c(C(=O)NCCc2ccccc2)oc2ccc(S(=O)(=O)N3CCC4(CC3)OCCO4)cc12	63	-	87	-	-	-
O=C(CSc1nnc(SCc2cccc3ccccc23)s1)c1ccc2c(c1)OCO2	52	-	63	-	-	.
CCNS(=O)(=O)c1ccc(OC)c(C)c1	-	-	-	2.7	-	-
CC(C)(C)NC(=O)c1ccc2c(c1)C(=O)N(C1CCCCC1)C2=O	57	-	-	-	-	-
CC(CN1CCCC1)OC(=O)COc1ccccc1 (stereo not drawn)	-	-	-	-	-	-
COC(=O)c1cc2sc(Cl)cc2n1CC(=O)Nc1cccc(SC)c1	-	-	74.8	-	-	-
O=C(O)c1cccc(NC(=O)C23CC4CC(C2)CC(n2cnc(Cl)n2)(C4)C3)c1	61.7	-	70.9	-	-	-
CCOC1(OCC)N=C(N)C2(C#N)C(c3ccc(NC(C)=O)cc3)C12C#N (stereo not drawn)	-	-	88	-	-	-
COCCCNCC(=O)c1c(N)n(Cc2ccccc2)c(=O)n(C)c1=O	-	-	-	-	-	.
Cc1ccc(Cn2nnnc2CN2CCC(O)(c3ccc(F)cc3)CC2)cc1	-	-	-	-	-	-
CCCCc1ccc(NC(=S)NCc2cccs2)cc1	-	-	-	-	-	.
Cc1c(Br)ccc(NC(=O)CCN2C(=O)C3C4CCC(C4)C3C2=O)c1C (stereo not drawn)	-	-	-	-	-	.
CCN(CCCNC(=O)c1[nH]c(C)c(C(C)=O)c1C)c1ccccc1	-	-	-	-	-	-
O=S(=O)(NC1CCCC1)c1ccc(Br)s1	96	-	61	-	-	-
SMILES	CYP2C19 inh	E coli WT exp	CYP2C9 inh	CYP2C9 act	CYP2C19 activ	Ecoli tolC
CC(=O)NC(NC(C)=O)c1ccc(Br)cc1	-	-	-	-	-	-
Cc1cccc(OCCCn2ccnc2)c1	99.8	-	67.5	-	-	-
Cc1ccc(C2CC(c3ccccc3)n3ncnc3N2)cc1 (stereo not drawn)	98.5	-	64.8	-	-	-
CN1CCN(CC#CCn2c3ccccc3c3ccccc32)CC1	58.9	-	-	-	-	-
CC1=C(C(=O)OC(C)C)C(c2ccc(F)cc2)NC(=O)N1 (stereo not drawn)	85	-	-	-	-	-
O=C(Nc1ccc(O)c(-c2nc3ccccc3o2)c1)C1(c2ccccc2)CCCC1	-	-	87.4	-	-	.
FCCCOc1ccc(/C=N/OCc2ccc(Cl)cc2Cl)cc1	-	-	-	-	-	.
Cc1nn(-c2ccccc2)c(C)c1NC(=O)c1ccc(S(=O)(=O)N2CCCC2)cc1	-	-	57.3	-	-	-
COc1ccc(N2CCN(C(=O)CC(NC(N)=O)c3cccc(Oc4ccccc4)c3)CC2)cc1 (stereo not drawn)	64	-	-	-	-	-
COc1cccc(OCCn2ccnc2)c1	.	-	.	.	.	-
Cc1ccc(C(=O)CNc2nc3c(c(=O)[nH]c(=O)n3C)n2Cc2ccccc2)cc1	88	-	79	-	-	-
CCOC(=O)C1CCN(Cc2ccc(OC)cc2OC)CC1	-	-	-	-	-	-
C=CCc1ccc(OCCOCCOc2ccccc2[N+](=O)[O-])c(OC)c1	85.1	-	76.6	-	-	.
COC(=O)CNC(=O)c1nn(-c2cccc(OC)c2)c(=O)c2ccccc12	-	-	-	-	-	-
COc1nc(N)c(S(=O)(=O)c2ccccc2C)cc1C#N	78	-	-	-	-	.
O=[N+]([O-])c1ccc(-c2nc3ccc([N+](=O)[O-])cc3[nH]2)cc1	-	-	-	-	-	.
O=C1CCNc2cc3ccccc3cc21	52	-	-	-	-	-
NS(=O)(=O)c1ccc(CCNC(=O)C2CCCN2C(=O)OCc2ccccc2)cc1 (stereo not drawn)	-	-	-	-	-	-
CCCCCOCC1CC(C/C(C)=N/Nc2nc(-c3ccccc3)cs2)C(=O)O1 (stereo not drawn)	-	-	-	-	-	.
O=C(Cn1c(=O)oc2cc(S(=O)(=O)N3CCCC3)ccc21)N1CCCC1	-	-	-	-	-	.
CCOC(=O)c1[nH]c(C)c(C(=O)Nc2ccccc2C)c1C	55.7	-	-	-	-	-
O=C(Nc1cccnc1)c1ccc(COc2cc(Cl)ccc2Cl)o1	74	-	60	-	-	.
Cc1nc2c(sc3nc4c(cc32)COC(C)(C)C4)c(=O)n1CC(=O)NCc1ccco1	.	-	.	.	.	-
Cc1ccccc1S(=O)(=O)Cc1ccc(C(=O)NCc2cccs2)o1	-	-	-	-	-	.
O=C1C=C(NCCN2CCOCC2)CC(c2ccccc2)C1 (stereo not drawn)	-	-	-	-	-	-
COc1ccc(N2CCN(CCNC(=O)c3ccc(NC(=O)C4CCCO4)cc3)CC2)cc1 (stereo not drawn)	-	-	-	-	-	-
Cc1ccc(S(=O)(=O)Cn2cnnn2)cc1	-	-	-	-	-	-
